Experimental data from PMC3076632 (Journal of medicinal chemistry, 2011).

Key:
Type in all cases: cell-based
human Nod1 = target: T1, human Nod1 (Homo sapiens, UniProt Q9Y239); experiment: NF-κB induction in HEK-Blue cells; conditions: for Nod1-agonistic activity (in words): primary screen, NF-κB induction
T1 sequence (Q9Y239 1-953): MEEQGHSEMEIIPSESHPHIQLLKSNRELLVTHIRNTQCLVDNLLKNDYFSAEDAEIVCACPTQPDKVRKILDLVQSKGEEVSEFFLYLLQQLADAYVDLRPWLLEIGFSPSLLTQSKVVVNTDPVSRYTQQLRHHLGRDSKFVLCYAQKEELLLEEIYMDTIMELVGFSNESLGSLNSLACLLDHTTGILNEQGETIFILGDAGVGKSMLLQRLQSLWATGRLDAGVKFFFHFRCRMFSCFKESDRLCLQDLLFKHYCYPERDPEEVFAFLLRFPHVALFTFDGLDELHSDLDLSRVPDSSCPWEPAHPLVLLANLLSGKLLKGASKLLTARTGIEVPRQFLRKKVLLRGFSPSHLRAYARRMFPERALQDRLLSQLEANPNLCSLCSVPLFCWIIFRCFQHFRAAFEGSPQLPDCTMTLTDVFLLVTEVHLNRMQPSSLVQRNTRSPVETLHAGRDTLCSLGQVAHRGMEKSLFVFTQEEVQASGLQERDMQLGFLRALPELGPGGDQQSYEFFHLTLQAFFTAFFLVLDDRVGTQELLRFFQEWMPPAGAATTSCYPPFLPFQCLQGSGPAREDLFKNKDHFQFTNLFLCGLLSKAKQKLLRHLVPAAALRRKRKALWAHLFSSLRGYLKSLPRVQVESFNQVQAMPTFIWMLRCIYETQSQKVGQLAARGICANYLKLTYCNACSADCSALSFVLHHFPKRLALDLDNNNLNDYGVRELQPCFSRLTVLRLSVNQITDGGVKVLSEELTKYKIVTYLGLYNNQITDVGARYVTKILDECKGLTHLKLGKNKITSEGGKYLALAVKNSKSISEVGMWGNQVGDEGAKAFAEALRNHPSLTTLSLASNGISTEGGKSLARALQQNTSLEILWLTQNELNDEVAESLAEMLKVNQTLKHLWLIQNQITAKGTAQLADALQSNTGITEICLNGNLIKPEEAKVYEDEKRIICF
Outline: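 HEK-Blue cells stably express secreted alkaline phosphatase (sAP) under NF-κB/AP-1 promoters. Cells were grown to confluency, then exposed to graded concentrations of test compound. Extracellular sAP in the supernatant, taken as proportional to Nod1-mediated NF-κB induction, was measured spectrophotometrically at 620 nm with an alkaline phosphatase-specific chromogen in the detection medium.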

[1] = system: p38 MAPK in the granulocytic population in whole human blood; experiment: Phosflow flow cytometric assay for p38MAPK in whole human blood; conditions: ex vivo whole human blood, granulocytes, 15 minutes at 37°C, flow cytometry
Outline: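 Heparinised fresh whole human blood was exposed to graded concentrations of test compound in saline for 15 min at 37°C. One-step erythrocyte lysis and leukocyte fixation, wash (500 g, 8 min), permeabilisation in ice-cold methanol for 30 min, two PBS washes. Staining for 60 min with PE-anti-phospho-p38 (pT180/pY182) mAb or matched PE mouse IgG1κ isotype control. Single-colour PE flow cytometry, 20,000 gated events.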

[2] = system: CD11b in the granulocytic population in whole human blood; experiment: CD11b flow cytometric assay in whole human blood; conditions: ex vivo whole human blood, granulocytes, 1 hour at 37°C, flow cytometry
Outline: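 Fresh anticoagulated whole human blood was incubated with graded dilutions of test compound for 1 h at 37°C, with saline negative controls. Samples were chilled on ice for 15 min, then stained with anti-CD11b/Mac-1 antibody for 30 min on ice so that only surface CD11b was labelled. Erythrocytes were lysed and leukocytes fixed in one step in pre-warmed lyse/fix buffer, then washed twice (200 g, 5 min). Single-colour PE flow cytometry, 20,000 gated events.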

Human PBMCs = experiment: Transcriptomal profiling; conditions: 20 μg/mL
Outline: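 PBMCs from fresh heparinised human blood were stimulated with test compound at 20 μg/mL for 2 h; total RNA was extracted from treated and negative-control samples. 4 μg RNA per sample was hybridised to U133 plus 2.0 arrays. Chips passed QC (5′/3′ ratio < 3.0), were scaled to target intensity 500 and normalised, with absent-call genes filtered. Differential expression was defined as ≥2-fold change versus negative control.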

| SMILES | p38 MAPK upregulation (in words) [1] | CD11b upregulation (in words) [2] | Nod1-agonistic activity (in words) (human Nod1) | other results |
| --- | --- | --- | --- | --- |
| CCCCCCCCCCCC(=O)N[C@H](CCC(=O)NC(CCCC(N)C(=O)O)C(=O)O)C(=O)O (stereo partly drawn) [Compound 16, 2-Amino-6-((R)-4-carboxy-4-dodecanamidobutanamido) heptanedioic acid] | upregulated in a dose-dependent manner | upregulated in a dose-dependent manner |  | EC50 (human Nod1): ~0.03 nM |
| CCCCCCCCCCCC(=O)N[C@H](CCC(=O)NC(CCCCC(=O)O)C(=O)O)C(=O)O (stereo partly drawn) [Compound 67, 2-((R)-4-carboxy-4-dodecanamidobutanamido)heptanedioic acid] |  |  | abrogation of activity |  |
| CCCCCCCCCCCCN(CCCCCCCCCCCC)[C@H](CCC(=O)NC(CCCC(N)C(=O)O)C(=O)O)C(=O)O (stereo partly drawn) [Compound 27, 2-Amino-6-((R)-4-carboxy-4-(didodecylamino)butanamido) heptanedioic acid] | more potent than 16 | more potent than 16 |  | pathway analysis of induced gene transcripts (in words) (Human PBMCs; IPA pathway analysis): activation of pathways involving signaling mediated by Triggering Receptor Expressed on Myeloid Cells 1; Fold change IL1B (interleukin 1, beta), up (Human PBMCs; probe set 39402_at, two hours, up): 4.45 fold; Fold change IL1RN (interleukin 1 receptor antagonist), up (Human PBMCs; probe set 212659_s_at, two hours, up): 8.19 fold; Fold change IL1RN (interleukin 1 receptor antagonist), up (Human PBMCs; probe set 216243_s_at, two hours, up): 7.54 fold; Fold change IL1RN (interleukin 1 receptor antagonist), up (Human PBMCs; probe set 216244_at, two hours, up): 8.27 fold |
| CCCCCCCCCCCC(=O)N[C@H](CCC(=O)NCCCCCN)C(=O)O [Compound 69, (R)-5-((5-Aminopentyl)amino)-2-dodecanamido-5-oxopentanoic acid] |  |  | abrogation of activity |  |
| CCCCCCCCCCCC(=O)N[C@H](CCC(=O)N[C@H](CCCCN)C(=O)O)C(=O)O [Compound 73, (R)-6-Amino-2-((R)-4-carboxy-4-dodecanamidobutanamido) hexanoic acid] |  |  | bereft of any activity |  |
| N[C@H](CCC(=O)N[C@H](CCC[C@H](N)C(=O)O)C(=O)O)C(=O)O [γ-glutamyl-meso-diaminopimelic acid, reference compound] | inactive | inactive | inactive |  |
